The target in series [1] is T1, Scavenger receptor class B member 1 (Mus musculus, UniProt Q61009).
T1 sequence (Q61009 whole entry): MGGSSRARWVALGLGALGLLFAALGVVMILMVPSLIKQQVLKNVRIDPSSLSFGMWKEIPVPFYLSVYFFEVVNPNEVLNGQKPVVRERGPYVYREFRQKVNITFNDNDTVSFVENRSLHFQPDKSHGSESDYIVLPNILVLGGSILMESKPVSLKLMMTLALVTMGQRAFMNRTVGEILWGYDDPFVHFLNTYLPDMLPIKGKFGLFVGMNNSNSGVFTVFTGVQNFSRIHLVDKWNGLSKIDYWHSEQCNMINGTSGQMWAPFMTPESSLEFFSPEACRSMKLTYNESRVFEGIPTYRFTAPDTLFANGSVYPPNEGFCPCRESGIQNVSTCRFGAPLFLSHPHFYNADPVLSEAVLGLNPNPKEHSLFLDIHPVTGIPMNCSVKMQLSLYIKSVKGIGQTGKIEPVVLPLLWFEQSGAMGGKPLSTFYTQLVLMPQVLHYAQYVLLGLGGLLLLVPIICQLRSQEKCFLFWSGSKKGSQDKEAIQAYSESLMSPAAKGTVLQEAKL
As to the kind of experiment: Inhibition of mouse SR-B1 overexpressed in CHO cells assessed as inhibition of transfer of the fluorescent lipid DiI from HDL particles to cells after 3 hrs. It is filed as cell-based. The procedure, abridged:
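Primary assay: uptake of fluorescent lipid DiI from DiI-labeled HDL particles into IdlA[mSR-BI] cells, i.e. CHO cells overexpressing mouse SR-BI. Read-out is cell-associated DiI fluorescence. Compounds that quenched DiI-HDL fluorescence in a dose-dependent manner were excluded by counterscreen. 1 μM BLT-1 served as positive control.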

Series [2] can be described thus: Aqueous solubility of the compound in PBS at pH 7.4 with 1 % DMSO after 24 hrs by UPLC-MS analysis. The format is physicochemical. The settings on record: for solubility: buffer, pH 7.4, 24 h; for solubility at 24 h: PBS with 1% DMSO, pH 7.4.
The test system of the next series is CHO. Kind of series: Cytotoxicity against CHO cells after 24 hrs by CellTiterGlo assay. The format is cell-based, Cricetulus griseus. Particulars: chinese hamster. The essentials:
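IdlA[mSR-BI] cells (CHO overexpressing mouse SR-BI) incubated with compound for 24 h; cellular ATP levels read by CellTiter-Glo luminescence.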
Background: ATP-based viability assays read luminescence as a measure of living cells.

Series [3] deals with T2, Scavenger receptor class B member 1 (Mus musculus) (UniProt Q61009).
T2 sequence (whole entry): T1 sequence (Q61009 whole entry)
Kind of series: (§1) Inhibition of mouse SR-B1 overexpressed in CHO cells assessed as inhibition of [3H]cholesteryl ester uptake into cells after 2 to 3 hrs by liquid scintillation counting. The format is cell-based. The procedure, abridged:
(§2)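 IdlA[mSR-BI] cells exposed to HDL carrying [³H]-labeled cholesteryl oleate ester; cellular uptake of [³H]CE measured across a compound dilution series, IC₅₀ from dose-response curve.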

The target of series [4] is T1, Scavenger receptor class B member 1. The series is described as §1. It is filed as cell-based. The procedure, abridged: as §2
A short description of series [5]: Stability in human plasma assessed as compound remaining at 5 uM after 5 hrs by UPLC-MS analysis. It is filed as ADME, cell-free. Particulars: read-out: Stability. The essentials:
(§3)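 Compound incubated 5 h in human or mouse plasma; percent parent remaining determined.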

A short description of series [6]: Stability in mouse plasma assessed as compound remaining at 5 uM after 5 hrs by UPLC-MS analysis. Particulars: read-out: Stability. The format is ADME, cell-free. The essentials:
as §3

A short description of series [7]: Plasma protein binding in human at 5 uM after 5 hrs by equilibrium dialysis. It is filed as ADME, cell-free. The settings on record: read-out: PPB (converted). The essentials:
(§4)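 Fraction bound to plasma proteins measured separately in human and mouse plasma.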
Background: In equilibrium dialysis free small molecules cross a membrane that holds back macromolecules.

Series [8] in a line: Plasma protein binding in mouse at 5 uM after 5 hrs by equilibrium dialysis. It is filed as ADME, cell-free. The settings on record: read-out: PPB (converted). The procedure, abridged:
as §4

Series [9] can be described thus: Stability in mouse liver microsomes assessed as compound remaining at 1 uM after 1 hr by UHPLC-MS analysis. It is filed as ADME. Particulars: read-out: Stability. The essentials:
(§5)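 Compound incubated 1 h with mouse or human liver microsomes; percent parent remaining determined.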

Series [10] can be described thus: Stability in human liver microsomes assessed as compound remaining at 1 uM after 1 hr by UHPLC-MS analysis. It is filed as ADME. The settings on record: read-out: Stability. The procedure, abridged: as §5
On the technique in general: Liver microsomes are a subcellular fraction often used to study metabolism.

For series [11], the target named is T2, Scavenger receptor class B member 1 (Mus musculus). As to the kind of experiment: Inhibition of mouse SR-B1 overexpressed in CHO cells assessed as inhibition of receptor-mediated Alexa-594-labeled transferrin endocytosis up to 35 uM. It is filed as cell-based. The essentials: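 Receptor-mediated endocytosis in IdlA[mSR-BI] cells followed by uptake of Alexa-594-labeled transferrin, compound tested at concentrations up to 35 μM.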

The target in another series is L-type calcium channel (Homo sapiens, UniProt O60840+Q01668+Q13698+Q13936). Kind of series: Inhibition of L-type calcium channel (unknown origin) at 10 uM.
In series [12] the target is T1, Scavenger receptor class B member 1. As to the kind of experiment: Activity at mouse SR-B1 overexpressed in CHO cells assessed as enhancement of binding of ALexa-488-labeled HDL particles to cells after 3 hrs.
In series [13] the target is T2, Scavenger receptor class B member 1 (Mus musculus). As to the kind of experiment: Inhibition of mouse SR-B1 overexpressed in CHO cells assessed as inhibition of transfer of the fluorescent lipid DiI from HDL particles to cells at 1 uM after 3 hrs. It is filed as cell-based.

In brackets after ≈: the same amount, converted by molar mass. Activity calls are given as the source filed them. The calls are words filed in the database; no cut-off is given here.

Broadly, the IC50 is the midpoint of a concentration-inhibition curve. As usually defined, the solubility is the dissolved amount per volume that the medium holds. Low readings indicate a poorly soluble substance, high ones a readily soluble substance. As usually defined, the inhibition is the change of the read-out against control, counted positive when it falls. As a reminder, the EC50 is the concentration giving half of the maximal effect.

For `C[C@@H]1CN([C@H](C)CO)C(=O)c2cc(NC(=O)Cc3cn(C)c4ccccc34)ccc2O[C@H]1CN(C)S(=O)(=O)c1ccc(Cl)cc1`, in series [1], the IC50 turned out to be 0.18 µM. In [2], this compound showed a solubility of 0.1 µM (≈ 0.0653 µg/mL). Also, the Activity result in the series on CHO is “Non-toxic”.
For `COCC(=O)n1ccc2cc(-c3csc(NC(=O)c4cc(OC)cc(OC)c4)n3)ccc21`, the inhibition entry in [3] was “Active”. The solubility at 24 h in series [2] was 0.57 µM (≈ 0.257 µg/mL).
As for `CC(C)NC(=O)Nc1ccc2c(c1)C(=O)N([C@H](C)CO)C[C@@H](C)[C@H](CN(C)S(=O)(=O)c1ccc(Cl)cc1)O2`, the IC50 in series [4] was 0.25 µM. Moreover, in series [2], the solubility at 24 h worked out at 79 µM (≈ 44.8 µg/mL). For the same compound, the Activity entry with CHO is recorded as “Non-toxic”. Moreover, the remaining at 5 h, 5 µM in series [5] and in series [6] was more than 99% in each case. For the same compound, the fraction unbound at 5 h, 5 µM in series [7] is 0.055; in series [8], 0.053. For the same compound, the remaining at 1 h, 1 µM in series [9] turned out to be 25%; in series [10], 10%. Also, the inhibition entry in series [11] is “inactive”. In addition, the inhibition at 10 µM at L-type calcium channel amounted to 19%. Moreover, the EC50 in series [12] was found to be 0.4 µM.
Take `COc1c(NC(=O)C(=O)c2ccc(OCCN3CCOCC3)c3ccccc23)cc(C(C)(C)C)cc1NS(C)(=O)=O` [ITX-5061]: the IC50 in series [4] came to 0.77 µM.
For the compound `C[C@@H]1CN([C@H](C)CO)C(=O)c2cc(NC(=O)Cc3cn(C)c4ccccc34)ccc2O[C@H]1CN(C)S(=O)(=O)c1cn(C)cn1`, the IC50 in series [1] was 6.4 µM. In [2], this compound had a solubility of 79 µM (≈ 49.2 µg/mL). In addition, the Activity entry in the series on CHO is given as “Non-toxic”.
As for `CCCCCCC1CCC/C1=N\NC(N)=S` (stereo not drawn), in [13], the inhibition was more than 70%.
Regarding `C[C@H](C(=O)NC1CCCC1)N(C(=O)Cn1nnc(-c2ccc3c(c2)OCO3)n1)C1CCCCC1`, in [4], the IC50 turned out to be 0.005 µM.
Regarding `CC(C)NC(=O)Nc1ccc2c(c1)C(=O)N(C(C)C)C[C@@H](C)[C@H](CN(C)S(=O)(=O)c1ccc(Cl)cc1)O2`, in series [1], the IC50 came to 9.9 µM. In addition, the Activity entry with CHO was “Non-toxic”.
Taken in the same sequence, the figures for `C[C@@H]1CN([C@H](C)CO)C(=O)c2cc(NC(=O)C3CCOCC3)ccc2O[C@H]1CN(C)S(=O)(=O)c1ccc(Cl)cc1` were more than 25 µM and “Non-toxic”.
As for `C[C@@H]1CN([C@H](C)CO)C(=O)c2cc(NC(=O)CCC(F)(F)F)ccc2O[C@H]1CN(C)S(=O)(=O)c1ccc(Cl)cc1`, in [1], the IC50 amounted to 0.26 µM. Besides, the Activity entry in the series with CHO is “Non-toxic”.
Taken in the same sequence, the figures for `CC(C)NC(=O)Nc1cccc2c1O[C@@H](CN(C)S(=O)(=O)c1ccc(Cl)cc1)[C@H](C)CN([C@H](C)CO)C2=O` were more than 25 µM and “Non-toxic”.
In the case of `C[C@@H]1CN([C@H](C)CN(C)C)C(=O)c2cc(NC(=O)Cc3cn(C)c4ccccc34)ccc2O[C@H]1CN(C)S(=O)(=O)c1ccc(Cl)cc1`, the IC50 in [1] was more than 25 µM. In addition, in the series with CHO, the Activity result is “Non-toxic”.

For the origin of these results see ChEMBL document CHEMBL3400126, “Benzo-fused lactams from a diversity-oriented synthesis (DOS) library as inhibitors of scavenger receptor BI (SR-BI)-mediated lipid uptake” (Bioorg Med Chem Lett, 2015).
